One compound from ChEMBL document CHEMBL3526029, “Disposition and metabolism of GSK2251052 in humans: a novel boron-containing antibiotic” (Drug Metab Dispos, 2013) can be followed below.

Data set [1] is described as follows: Total drug recovery in healthy human at 1500 mg, iv infusion for 1 hr as single dose after 24 hrs. Type of data set: ADME, organism-based. The conditions noted are these: in vivo, read-out: Drug recovery. In a few lines:
(§1)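 Six healthy adult males, fasted ≥10 h, got one 1500 mg [14C]GSK2251052 dose ([…], 0.56 MBq) as a constant-rate 1-h IV infusion in 0.9% NaCl. Urine was collected at 0–6, 6–12 and 12–24 h, then in 24-h blocks to 336 h; feces in 24-h blocks. Urine was counted directly by LSC; feces were homogenized and combusted in duplicate before LSC. Cumulative recovery is given as mean % of dose.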

Data set [2] has as its system Blood. In words: Cmax in healthy human whole blood assessed as radioactivity at 1500 mg, iv infusion for 1 hr as single dose. The conditions noted are these: in vivo. Further details: dose 1500 mg, route intravenous. Type of data set: ADME, organism-based. In outline: (§2)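 Six fasted healthy men received 1500 mg [14C]GSK2251052 as a 1-h i.v. infusion. Blood and plasma were sampled from predose to 336 h after infusion start. Radioactivity was counted by LSC; plasma below 870 ng eq/ml was reanalysed by accelerator MS, with predose background subtracted. Noncompartmental analysis used actual sampling times, linear-up/log-down trapezoids and CL = dose/AUC(0-∞).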

A short description of data set [3]: Drug recovery in healthy human urine assessed as total radioactivity at 1500 mg, iv infusion for 1 hr as single dose after 120 to 336 hrs by HPLC method. Type of data set: ADME, organism-based. The conditions noted are these: in vivo, in the assay text read “0 to 120 hrs” for “120 to 336 hrs”. In a few lines:
(§3)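 Urine pooled by weight per subject over 0–120 h; 120–336 h pools from all subjects combined into one composite. Centrifuged at ~21,000g, then supernatant profiled by HPLC (Atlantis T3, ammonium acetate pH 4.5/methanol, 30°C) with radiochemical detection plus MS identification. Results are % of dose, corrected for centrifugation recovery measured by triplicate LSC.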

The next data set has as its system Homo sapiens. In words: Toxicity in healthy human assessed as mortality at 1500 mg, iv infusion for 1 hr as single dose. The conditions noted are these: in vivo. The class given is organism-based. In a few lines:
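Single-center, open-label phase I study in six healthy adult males, fasted ≥10 h. Each got one 1500 mg [14C]GSK2251052 dose as a constant-rate 1-h IV infusion. Safety was monitored throughout, with follow-up for at least 336 h after dosing.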

A short description of data set [4]: Drug metabolism in cynomolgus monkey cytosol assessed as (S)-3-(3-(aminomethyl)-1-hydroxy-1,3-dihydrobenzo[c][1,2]oxaborol-7-yloxy)propanoicacid formation at 50 to 500 uM after 3 hrs by liquid scintillation counting in presence of NAD+ and ADH inhibitor 4-MP. Type of data set: ADME, Macaca fascicularis, Liver. In outline: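 NAD+ (7.5 mM) incubations of [14C]GSK2251052 with 4 mg/ml monkey liver cytosol or liver S9 in pyrophosphate buffer included 4-MP at 0.6 mM final. Incubations ran in triplicate at 37°C. Extracts were counted by LSC and pooled for radio-HPLC.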

Data set [5] can be described thus: Total drug recovery in healthy human at 1500 mg, iv infusion for 1 hr as single dose after 336 hrs. The class given is ADME, organism-based. The conditions noted are these: in vivo, read-out: Drug recovery. In a few lines: as §1
A short description of data set [6]: Drug metabolism in healthy human urine assessed as 3-(3-(2-amino-1-hydroxyethyl)-2-hydroxyphenoxy)propanoic acid formation at 1500 mg, iv infusion for 1 hr as single dose by mass spectrometry. Type of data set: ADME, organism-based. The conditions noted are these: in vivo. In a few lines: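 Urine was collected through 336 h after a 1500 mg [14C] i.v. 1-h infusion to six men. Samples were pooled by weight (0–120 h per subject; 120–336 h composite) and centrifuged. Profiling used HPLC (Atlantis T3, ammonium acetate pH 4.5/methanol, 30°C) with fraction radioactivity counting. Identity came from Orbitrap positive-ion accurate mass. Values were given as % dose, corrected for recovery.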

A short description of data set [7]: Drug recovery in healthy human feces at 1500 mg, iv infusion for 1 hr as single dose after 72 hrs. The class given is ADME, organism-based. The conditions noted are these: read-out: Drug recovery.
The next data set deals with Liver microsome. As to the kind of experiment: Drug metabolism in human liver microsomes assessed as (S)-3-(3-(aminomethyl)-1-hydroxy-1,3-dihydrobenzo[c][1,2]oxaborol-7-yloxy)propanoicacid formation at 50 to 500 uM after 3 hrs by liquid scintillation counting in presence of NAD+. The class given is ADME. In a few lines: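 [14C]GSK2251052 was incubated in triplicate for 1 or 3 h at 37°C with 4 mg/ml S9 (monkey liver, lung or kidney; human liver), liver cytosol or liver microsomes and 7.5 mM NAD+. Buffer was pyrophosphate at pH 7.4, 8.4 or 8.8. Controls lacked cofactor or enzyme. Reactions were quenched with acetonitrile, counted by LSC, and pooled for radio-HPLC.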

For another data set, the system named is Plasma. In words: Half life in healthy human plasma assessed as radioactivity at 1500 mg, iv infusion for 1 hr as single dose. The conditions noted are these: in vivo. Type of data set: ADME, organism-based. In outline: (§4)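 Healthy men got a single 1500 mg [14C] dose by 1 h i.v. infusion. K2EDTA blood was sampled up to 336 h. Radioactivity in blood and plasma was measured by LSC, with AMS for plasma below LLQ. Parent and M3 were measured by LC/MS/MS (5–10,000 ng/ml range). Noncompartmental analysis used actual times, with t1/2 = ln2/λz and Tmax observed directly, timed from infusion start.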

Data set [8] can be described thus: Drug recovery in healthy human feces at 1500 mg, iv infusion for 1 hr as single dose after 24 hrs. The class given is ADME, organism-based. The conditions noted are these: read-out: Drug recovery.
Data set [9] has as its system Blood. In words: Tmax in healthy human whole blood assessed as radioactivity at 1500 mg, iv infusion for 1 hr as single dose. Type of data set: ADME, organism-based. The conditions noted are these: in vivo. In outline: as §4
Data set [10] is described as follows: Drug recovery in healthy human urine at 1500 mg, iv infusion for 1 hr as single dose after 120 to 336 hrs by HPLC method. The conditions noted are these: in the assay text read “0 to 120 hrs” for “120 to 336 hrs”, read-out: Drug recovery. The class given is ADME, organism-based. In outline:
as §3

A short description of data set [11]: Drug recovery in healthy human urine at 1500 mg, iv infusion for 1 hr as single dose after 312 hrs. The class given is ADME, organism-based. The conditions noted are these: read-out: Drug recovery.
Data set [12] in a line: Total drug recovery in healthy human at 1500 mg, iv infusion for 1 hr as single dose after 120 hrs. The class given is ADME, organism-based. The conditions noted are these: in vivo, read-out: Drug recovery.
Data set [13] can be described thus: Drug recovery in healthy human urine at 1500 mg, iv infusion for 1 hr as single dose after 240 hrs. Type of data set: ADME, organism-based. The conditions noted are these: read-out: Drug recovery.
Data set [14] in a line: Total drug recovery in healthy human at 1500 mg, iv infusion for 1 hr as single dose after 192 hrs. Type of data set: ADME, organism-based. The conditions noted are these: in vivo, read-out: Drug recovery.
The test system of data set [15] is Blood. As to the kind of experiment: AUC (0 to t) in healthy human whole blood assessed as radioactivity at 1500 mg, iv infusion for 1 hr as single dose. Type of data set: ADME, organism-based. The conditions noted are these: in vivo. In a few lines: as §2
The nature of data set [16]: Drug recovery in healthy human feces at 1500 mg, iv infusion for 1 hr as single dose after 120 hrs. Type of data set: ADME, organism-based. The conditions noted are these: read-out: Drug recovery. In outline:
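Feces were collected at 24-h intervals through 336 h after a 1500 mg [14C] i.v. 1-h infusion. Samples were homogenised with water and duplicate aliquots combusted for LSC. For profiling, 0–120 h pools were extracted twice with acetonitrile:methanol:water:formic acid, reconstituted, and analysed by radio-HPLC. Values were reported as % dose.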

The nature of data set [17]: Drug recovery in healthy human urine at 1500 mg, iv infusion for 1 hr as single dose after 288 hrs. Type of data set: ADME, organism-based. The conditions noted are these: read-out: Drug recovery.
Data set [18] in a line: Drug recovery in healthy human urine at 1500 mg, iv infusion for 1 hr as single dose after 192 hrs. The conditions noted are these: read-out: Drug recovery. The class given is ADME, organism-based.
Data set [19] can be described thus: Drug recovery in healthy human feces at 1500 mg, iv infusion for 1 hr as single dose after 144 hrs. The class given is ADME, organism-based. The conditions noted are these: read-out: Drug recovery.
Data set [20] can be described thus: Drug recovery in healthy human urine at 1500 mg, iv infusion for 1 hr as single dose after 96 hrs. Type of data set: ADME, organism-based. The conditions noted are these: read-out: Drug recovery.

For `Cl.N[14CH2][C@H]1OB(O)c2c(OCCCO)cccc21`, the dose excreted at 24 h is 51.3% in [1] and 0.1% in data set [8]. Besides, in the data set on Blood [2], the Cmax came to 43700 ng/mL. The Drug recovery is given as 83.1% in data set [3] and “metabolite_detected” in [6]. Besides, in the data set on Homo sapiens, the Activity result is “Non-toxic”. Further, the Drug metabolism result (in data set [4]; in the data set with Liver microsome) was “metabolite_not_detected” each time. The dose excreted at 336 h in data set [5] stood at 98.2%. In [7], the dose excreted at 72 h was determined as 4.3%. For the same compound, the t1/2 in the data set on Plasma turned out to be 96 h. Also, the Tmax in the data set on Blood [9] is 0.917 h. For the same compound, in data set [10], the dose excreted stood at 28.9%. In [11], the dose excreted at 312 h was 90.2%. In addition, the dose excreted at 120 h in [12] was 90.7%; in [16], 7.3%. Further, the dose excreted at 240 h in [13] is 88.8%. The dose excreted at 192 h was 95% in [14] and 87.4% in data set [18]. In the data set with Blood [15], the AUCt came to 141 µg·h/mL. The dose excreted at 288 h in [17] is 89.8%. Moreover, the dose excreted at 144 h in data set [19] was found to be 7.5%. In data set [20], the dose excreted at 96 h is 81.1%.

The Cmax is the peak of the concentration-time curve. The Tmax is the time at which the peak concentration occurs.
